Hits are enriched below; roughly 2.2% of the tested compounds scored in any of these assays.
Hsp70 act: transcriptional activators of Hsp70; HeLa Hsp70 promoter luciferase reporter, luminescence; scaled: vehicle 0, proteasome-inhibitor control 100%; activation, % at 10 µM; 200,000 compounds, 0.04% hits;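 active = activation above the mean across all tested compounds plus 3 SD, cutoff set per campaign, cut at about 5.5% in these data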
RBBP9 inhibitor: inhibitors of human serine hydrolase RBBP9 | inhibition, % at 7.94 µM | recombinant RBBP9, FP-Rh probe fluorescence polarization | 220,000 compounds, 0.2% hits | O75884 | AID 1515;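 active = inhibition above the campaign mean of all tested compounds plus 3 SD, cut at about 14% in these data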
Target sequence (O75884 whole entry, looked up): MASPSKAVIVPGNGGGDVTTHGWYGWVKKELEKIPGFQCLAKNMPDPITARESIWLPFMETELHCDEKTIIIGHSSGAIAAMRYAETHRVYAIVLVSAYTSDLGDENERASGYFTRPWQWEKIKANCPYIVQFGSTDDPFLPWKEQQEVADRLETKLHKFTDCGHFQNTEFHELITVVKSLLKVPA
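system = RBBP9 protein | input = RBBP9 at 2.5 µM in dispensed solution, before mixing | measured by = fluorescence polarization (mP), excitation 525 nm, emission 598 nm | incubation = enzyme-compound preincubation 30 min, then probe labeling 45 min, 25 °C | buffer or medium = Tris-NaCl-Pluronic buffer, pH 8.0 | compound = single dose 7.94 µM | also added = FP-Rh probe, 375 nM dispensing solution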
MDM2 E3 inh: inhibitors of human Mdm2 E3 ubiquitin ligase. Q00987. cell-based MDM2 ubiquitination luciferase reporter, 2 h; 0 = plate control, 100 = twice control, blank-subtracted. signal enhancement, % at 5 µM. 210,000 compounds, 0.11% hits. AID 1230;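 active = signal enhancement of 30% or more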;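 also: luminescence tracks abundance of the self-degrading MDM2-luciferase fusion protein; higher signal means inhibition of MDM2 E3 ligase activity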
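Timing – 2 h compound exposure at 37 °C · Assay system – mammalian cells stably expressing self-ubiquitinating, self-degrading MDM2 E3–luciferase fusion · Amount – 2000 cells seeded into each well · Measure – % luminescence enhancement versus blank-corrected plate control mean · Measured by – SteadyLite luminescence, 15 min reagent step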
Wee1 degr inh: inhibitors of human Wee1 degradation; P30291; HeLa Luc-Wee1K328M stability, luciferase luminescence; 100% = proteasome inhibitor MG132 effect; reporter increase, % at 5 µM; 220,000 compounds, 1.2% hits; AID 1321;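 active = activation above the mean of all tested compounds plus 3 SD, set per screening run, cut at about 8.8% in these data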;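 also: cells exposed to compound for 20 h before luminescence read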
Insulin prom up: MIN6 insulin promoter up-regulation; MIN6 insulin promoter-GFP reporter, high-content imaging; active compounds read high; 190,000 compounds, 0.3% hits; z-score at 5 µM;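 active = z-score above 3 at 5 µM with at least 500 cells counted in the well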
INS promoter inh: TRM-6 insulin promoter activity inhibition; inhibition, % at 2 µM; 130,000 compounds, 0.9% hits; TRM-6 cells (human fetal islet line), insulin promoter-eGFP reporter, imaging; reporter expression induced with tamoxifen;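 active = inhibition above the mean plus 3 SD, with well images judged a real hit on visual review, cut at about 60% in these data, passing the limit was not always enough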
Wee1 stab conf: confirmation of human Wee1 degradation inhibitors | shares compounds with Wee1 degr inh | HeLa Luc-Wee1K328M degradation, luminescence; vehicle 0%, proteasome-blocked wells 100% | activation, % at 5 µM | 1,100 compounds, 4% hits | AID 1410; in the data active = activation above about 8.9%
Numbers stand for hits.

What do the screens show for `NS(=O)(=O)c1ccc(CCNC(=O)CSc2ncnc3ccccc23)cc1`?
Hsp70 act: inactive; RBBP9 inhibitor: inactive; MDM2 E3 inh: inactive; Wee1 degr inh: inactive; Insulin prom up: inactive

How did CC(=O)c1ccc(NC(=S)NCCc2ccc(S(N)(=O)=O)cc2)cc1 do in these assays?
Hsp70 act: inactive; RBBP9 inhibitor: inactive; MDM2 E3 inh: inactive; Wee1 degr inh: 27.3; Insulin prom up: inactive; Wee1 stab conf: inactive

What do the screens show for `COc1ccc(Cc2nc3ccccc3n2C)cc1`?
Hsp70 act: inactive; RBBP9 inhibitor: inactive; MDM2 E3 inh: inactive; Wee1 degr inh: inactive

How did Cc1cccc(C)c1NC(=O)NC1(C(=O)NCCN2CCOCC2)CCCCC1 do in these assays?
Hsp70 act: inactive; RBBP9 inhibitor: inactive; MDM2 E3 inh: inactive; Wee1 degr inh: inactive; Insulin prom up: inactive; INS promoter inh: inactive

What do the screens show for `Cc1ccc2c(CSc3nnc(C4CC4)n3N)cc(=O)oc2c1C`?
Hsp70 act: inactive; RBBP9 inhibitor: inactive; MDM2 E3 inh: inactive; Wee1 degr inh: 12; Insulin prom up: inactive; Wee1 stab conf: inactive

What do the screens show for `Cn1nc(C(=O)Nc2cccc(C(F)(F)F)c2)ccc1=O`?
Hsp70 act: inactive; RBBP9 inhibitor: inactive; MDM2 E3 inh: inactive; Wee1 degr inh: 11; Insulin prom up: inactive; INS promoter inh: inactive; Wee1 stab conf: inactive

What do the screens show for `CCN=C(NCC)SC1CC(=O)N(c2ccc(OCC)cc2)C1=O` (stereo not given)?
Hsp70 act: inactive; RBBP9 inhibitor: inactive; MDM2 E3 inh: inactive; Wee1 degr inh: 15.9; Insulin prom up: inactive; Wee1 stab conf: inactive

What do the screens show for `C/C(=N\NC(=O)c1nc2ccccn2c1C)c1ccc2c(c1)OCO2`?
Hsp70 act: inactive; RBBP9 inhibitor: inactive; MDM2 E3 inh: inactive; Wee1 degr inh: 12; Insulin prom up: inactive; INS promoter inh: inactive; Wee1 stab conf: inactive

How did CC(C)=CCc1c(O)ccc2c1OC(c1ccc(O)c(O)c1)CC2=O (stereo not given) do in these assays?
Hsp70 act: inactive; RBBP9 inhibitor: inactive; MDM2 E3 inh: inactive; Wee1 degr inh: 32.7; Insulin prom up: inactive; Wee1 stab conf: inactive

What do the screens show for `CCCCOc1nc(N2CCOCC2)nc(C)c1[N+](=O)[O-]`?
RBBP9 inhibitor: inactive; MDM2 E3 inh: inactive; Wee1 degr inh: inactive; Insulin prom up: inactive

How did O=C(CSc1nnc(-c2ccncc2)n1CCc1ccccc1)N1CCCC1 do in these assays?
RBBP9 inhibitor: inactive; Wee1 degr inh: 11.9; Insulin prom up: inactive; Wee1 stab conf: inactive

How did CCOC(=O)c1[nH]c(C(=O)O)c(OC(=O)CC)c1C do in these assays?
RBBP9 inhibitor: inactive; MDM2 E3 inh: inactive; Wee1 degr inh: inactive; Insulin prom up: inactive

What do the screens show for `CCN(CC)CC(=O)c1c(N)n(Cc2ccccc2)c(=O)n(C)c1=O`?
Hsp70 act: inactive; RBBP9 inhibitor: inactive; MDM2 E3 inh: inactive; Wee1 degr inh: inactive; Insulin prom up: inactive; INS promoter inh: inactive

How did O=C(c1ccncc1)c1ccc(N2CCN(C3CC(=O)N(Cc4cccs4)C3=O)CC2)cc1 (stereo not given) do in these assays?
Hsp70 act: inactive; RBBP9 inhibitor: inactive; MDM2 E3 inh: inactive; Wee1 degr inh: inactive; Insulin prom up: inactive

What do the screens show for `CC1CC(C)CN(C2CCN(Cc3cccnc3)CC2)C1` (stereo not given)?
Hsp70 act: inactive; RBBP9 inhibitor: inactive; MDM2 E3 inh: inactive; Wee1 degr inh: inactive; Insulin prom up: inactive; INS promoter inh: inactive

How did Cc1cc(OCCCCN2C(=O)NC(C)(C)C2=O)ccc1[N+](=O)[O-] do in these assays?
Hsp70 act: inactive; RBBP9 inhibitor: inactive; MDM2 E3 inh: inactive; Wee1 degr inh: inactive; Insulin prom up: inactive
